Compound activity: PubChem, several laboratories
pCIP destab = lowers stability of the mouse p/CIP coactivator protein; F442A p/CIP-EGFP cells, EGFP fluorescence, 16 h; decrease of EGFP signal, % at 10 µM; Q05BA5; 290,000 tested, 0.01% active; AID 1984;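 active = EGFP signal decrease of at least 30% at 10 µM or well 3 SD below plate mean, unless failing retest; inactive = the rest, including hits failing retest or dose response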
GPR7 antag = human neuropeptides B/W receptor 1 antagonism; GPR7-expressing cells, fluorescence antagonist assay; 290,000 tested, 1.1% active; inhibition, % at 4.4 µM; in the data active = inhibition above about 16%, passing the limit was not always enough;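 also: cells stimulated with the agonist NPW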
DNA FID counter-1 = counter-screen for HCV NS3 helicase inhibitors: DNA intercalator displacement | DNA fluorescent intercalator displacement, fluorescence | inhibition, % at 7.9 µM | 290,000 tested, 0.17% active | AID 1845;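 also: higher means more ethidium bromide displaced from hairpin DNA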
core dimer inh = blocks dimerization of HCV core protein; TR-FRET GST/Flag-core106 dimerization, 1536-well; 300,000 tested, 0.33% active; inhibition, % at 5 µM;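 active = inhibition above the mean of all tested compounds plus 3 SD, set per screening campaign, cut at about 45% in these data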
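Assay system – GST-tagged and Flag-tagged HCV core protein residues 1-106 · Quantity – core106 proteins, GST 13.5 nM and Flag 17 nM · Benchmarks – unlabelled core106 and no-GST-core106 wells · Read-out basis – percent inhibition of core106 dimerization signal · Detection – time-resolved FRET, ex 340 nm, em 617 and 671 nm · Schedule – 4 h at 22.5 °C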
NS3 helicase inh = inhibitors of Hepatitis C virus NS3 helicase | NS3 helicase DNA unwinding, Cy5 molecular beacon fluorescence | AID 1800 | 290,000 tested, 0.56% active | inhibition, % at 10.9 µM;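 active = inhibition above the mean of all tested compounds plus 3 SD, set per campaign, cut at about 35% in these data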
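System: Hepatitis C virus NS3 helicase domain fragment enzyme | Reagent: Annealed dual-labelled DNA beacon duplex, ATP-started | Compound dosing: 10.9 µM single point, 0.8% DMSO | Incubation: 1 h reaction at 25 °C, ATP-initiated | Technique: Cy5 fluorescence | Evaluation: Percent inhibition from t60/t0 fluorescence ratio | Benchmarks: Low DMSO, high thioflavine S at 110 µM | Replication: Singlicate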
NS3 hel confirm = confirmation of Hepatitis C virus NS3 helicase inhibitors; shares compounds with NS3 helicase inh; NS3 helicase DNA unwinding, Cy5 molecular beacon fluorescence; inhibition, % at 10.9 µM; 1,600 tested, 31% active;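 active = inhibition above the mean of all tested compounds plus 3 SD, cutoff set per campaign, cut at about 36% in these data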
DNA FID counter-2 = intercalator displacement, NS3 helicase counter-screen. inhibition, % at 7.9 µM. AID 1945. shares compounds with NS3 helicase inh. 1,600 tested, 4% active. DNA fluorescent intercalator displacement, fluorescence;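 also: higher means more displacement of ethidium bromide from the DNA hairpin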
FID counter DR = counter-screen for HCV NS3 helicase inhibitors: DNA intercalator displacement dose response | IC50, µM | shares compounds with NS3 helicase inh | fluorescent intercalator displacement from DNA, fluorescence | AID 2172 | 120 tested, under 10 active; call rule not given here
Numbers stand for hits; i = inactive; nt = not tested or not shown. Hits are enriched below; roughly 1.9% of the tested compounds scored in any of these assays. Rule as the data show it, unless noted: active = inhibition above about 37%; inactive = the rest.

SMILES	pCIP destab	GPR7 antag	DNA FID counter-1	core dimer inh	NS3 helicase inh	NS3 hel confirm	DNA FID counter-2	others
Cc1ccc(C(=O)N2CCOCC2)cc1S(=O)(=O)N1CCCC1	i	i	i	i	i	nt	nt
COc1ccc(C(=O)Nc2ccccc2C(=O)O)cc1Cl	i	i	i	i	39	i	i
CCOc1ccc(/C=C2\SC(=S)N(NS(=O)(=O)c3ccccc3)C2=O)cc1OC	i	i	i	i	42	79	i
Oc1c(Br)cc(/C=N/n2c(-c3ccccc3)n[nH]c2=S)c(Br)c1O	i	i	i	i	39	65	i
O=C1CC(=O)N(c2ccccc2)c2ccccc21	i	i	i	i	i	nt	nt
Cc1cc(NC(=O)CSc2ncnc3sccc23)no1	i	i	i	i	i	nt	nt
CCOC(=O)CN1C(=O)NC(C)(c2ccc(OC(F)F)cc2)C1=O (configuration not stated)	i	i	i	i	i	nt	nt
Nc1c(S(=O)(=O)O)cc(NC(=O)c2ccccc2)c2c1C(=O)c1ccccc1C2=O	i	i	i	i	81	66	61
COc1cc(OC)cc(C(=O)NCC2CCCN(C(=O)c3oc(C)cc3C)C2)c1 (configuration not stated)	i	i	i	i	i	nt	nt
CC(C)COc1cccc(C(=O)Nc2ccc(N3CCOCC3)cc2N2CCOCC2)c1	nt	nt	nt	i	nt	nt	nt
Cc1ccc(S(=O)(=O)NC(=O)c2cc(C)n(C3CC3)c2C)cc1	i	i	i	i	38	i	i
Cc1ccc(-c2ccc(=O)n(Cc3ccc(F)cc3)n2)cc1	i	i	i	i	i	nt	nt
COCc1nc2ccccc2n1CCc1ccccc1	i	i	i	i	i	nt	nt
NNC(=S)Nc1cccc(-c2n[nH]c(=S)o2)c1	i	i	i	i	37	i	i
O=C(CSc1nc2ccccc2n1Cc1ccccc1Cl)N/N=C/c1ccccc1C(=O)O	i	i	i	i	40	50	i
COc1ccc(S(=O)(=O)N2CCCCCC2)cc1C(=O)N(C)CC(=O)Nc1ccc(Cl)c(Cl)c1	nt	nt	nt	i	nt	nt	nt
Cc1ccccc1OCCC(=O)Nc1cc(S(=O)(=O)N2CCOCC2)ccc1OC(C)C	i	i	i	i	i	nt	nt
O=C1[C@H]2[C@@H](/C=C/c3ccccc3)N3C(=O)CN(CCO)C(=O)[C@@]3(Cc3ccccc3)[C@H]2C(=O)N1c1ccccc1	i	i	i	i	i	nt	nt
CC(C)Sc1cc(Cl)nc(NC(=O)Nc2ccccc2)n1	i	i	i	i	i	nt	nt
COc1ccc(OCC(O)CNC(=O)c2sccc2Cl)cc1 (configuration not stated)	i	i	i	i	44	i	i
CCOC(=O)C1(Cc2cccc(Cl)c2)CCCN(C(=O)CCN2CCCC2=O)C1 (configuration not stated)	i	i	i	i	65	i	i
CC(C)CC(c1nnnn1Cc1ccc(F)cc1)N1CCC(C(N)=O)CC1 (configuration not stated)	i	i	i	i	i	nt	nt
O=C(O)CN1C(=O)/C(=C\C(Br)=C\c2ccccc2)SC1=S	i	i	i	i	38	72	i
O=C(NNC(=S)NC(=O)c1ccccc1[N+](=O)[O-])c1ccccc1[N+](=O)[O-]	i	i	i	i	i	nt	nt
Cc1cc(N2C(=O)C(=O)/C(=C(/O)c3ccc(F)cc3)C2c2cccc(Br)c2)no1 (configuration not stated)	i	i	i	i	38	64	i
SMILES	pCIP destab	GPR7 antag	DNA FID counter-1	core dimer inh	NS3 helicase inh	NS3 hel confirm	DNA FID counter-2	others
N#CC1=C(N)SC(N)=C(C#N)C1CCC1CCCCC1	i	i	i	i	53	i	i
O=C(N/N=C/c1cc(Cl)cc([N+](=O)[O-])c1O)c1ccc2c(c1)OCO2	i	i	i	i	52	i	i
COc1cc(C2c3sc(=O)[nH]c3SC3C(=O)N(c4ccc(Br)cc4)C(=O)C32)ccc1O (configuration not stated)	i	i	i	i	i	nt	nt
CC(Oc1ccc2c(-c3ccccc3)cc(=O)oc2c1)C(=O)NC(Cc1c[nH]c2ccc(O)cc12)C(=O)O (configuration not stated)	i	i	i	i	41	39	i
Fc1ccc(C2Nc3cccc4cccc(c34)N2)cc1	i	i	i	i	45	i	i
O=C(/C=C/c1ccco1)NC(=S)Nc1cccc(C(=O)O)c1	i	i	i	i	52	i	i
CC(=O)OCC1=C(C(=O)O)N2C(=O)C(NC(=O)Cn3nc(C(F)F)c(Cl)c3C)C2SC1 (configuration not stated)	i	i	i	i	40	i	i
O=C(CN(C(=O)CCC(=O)Nc1nccs1)c1ccc(F)cc1)NCCc1ccccc1	i	i	i	i	i	nt	nt
COc1ccc(/C=N\NC(=O)c2ccccc2)cc1COc1ccc(F)cc1	i	i	i	i	46	i	i
O=C1CC(NCc2ccc3c(c2)OCO3)C(=O)N1CCc1ccccc1 (configuration not stated)	i	i	i	i	54	i	i
NS(=O)(=O)c1ccc2nc(NC(=O)c3ccc4ncsc4c3)sc2c1	i	i	i	i	44	42	i	FID counter DR=i
N#Cc1ccc(-c2cccs2)nc1SCc1cccnc1	i	i	i	i	i	nt	nt
Cc1c(NC(=O)c2nn3c(C(F)(F)F)cc(-c4ccccc4)nc3c2Cl)c(=O)n(-c2ccccc2)n1C	i	i	i	i	37	i	i
Cc1cc(/C=C2\C(=N)N3N=C(C(C)C)SC3=NC2=O)c(C)n1-c1ccccc1	i	i	i	i	51	i	i
C=C(C)CNC(=O)c1ccc2nc(Cc3ccc(OC)cc3)oc2c1	i	i	i	i	i	nt	nt
CCOC(=O)C1Nc2ccc(C(=O)O)cc2C2C=CCC12 (configuration not stated)	i	i	i	i	54	67	i
Cc1cc(-c2csc(NC(=O)c3ccc(S(=O)(=O)N(C)C)cc3)n2)c(C)n1-c1ccccc1	i	i	i	i	66	i	i
Cc1cc(C)nc(NN2C(=O)C=CC2=O)n1	i	i	i	i	i	nt	nt
Cc1ccc(/C=C2/SC(=O)NC2=S)o1	i	i	i	nt	53	38	i
CCOc1ccc(N2C(=O)C3Sc4[nH]c(=O)sc4C(/C=C/c4ccccc4)C3C2=O)cc1 (configuration not stated)	i	i	i	i	37	62	i	FID counter DR=i
Cc1cc(C)c2c(c1)NC(C(=O)O)C1CC=CC21 (configuration not stated)	i	i	i	i	44	98	i	FID counter DR=i
Cc1ccc(S(=O)(=O)N2C(=O)CCC2C(=O)O/N=C(\N)c2cccc([N+](=O)[O-])c2)cc1 (configuration not stated)	i	i	i	i	i	nt	nt
O=C(/C=C/c1cccs1)Nc1ccncc1	i	i	i	i	i	nt	nt
S=c1[nH]nc(COc2ccc(Cl)cc2)n1Cc1ccco1	i	i	i	i	36	i	i
